Measurements: ChEMBL document CHEMBL2163251, “Synthesis and pharmacological evaluation of indolinone derivatives as novel ghrelin receptor antagonists” (Bioorg Med Chem, 2012)
Active and inactive are the calls of the source. No cut-off for these calls is given here.

What was measured:
[1] = Binding affinity at histamine receptor at 10 uM
[2] = Drug metabolism in human liver microsomes at 5 uM after 24 hrs; format: ADME, Microsome; details: read-out: Drug metabolism
Procedure, shortened: (§1)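 Compound at 5 µM incubated 24 h with isolated hepatic microsomal fractions from mouse, rat or human.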

[3] = Drug metabolism in rat liver microsomes at 5 uM after 24 hrs; format: ADME, Microsome; details: read-out: Drug metabolism; procedure, shortened: as §1
[4] = Binding affinity at adrenergic receptor at 10 uM
Hepatocyte = test: Intrinsic clearance in human hepatocytes assessed per million cells at 5 uM; format: ADME, cell-based
Mus musculus [5] = test: Effect of glucose tolerance in fasted C57/BL6N mouse assessed as inhibition of glucose excursion at 30 mg/kg, po administered 30 mins before glucose challenge measured after 20 to 120 mins by IPGTT; format: functional
Procedure, shortened: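 Male C57/Bl6N mice fasted 16–18 h, then given 30 mg/kg or vehicle by oral gavage. Fasting glucose read from tail blood 30 min after dosing. Glucose 2 g/kg ip given 30 min later, with glucose measured at 20–120 min. […] calculated by trapezoidal method and expressed as % of vehicle AUC.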

[6] = Binding affinity at cannbinoids receptor at 10 uM
[7] = molecular target: T1, Growth hormone secretagogue receptor type 1 (Homo sapiens, UniProt Q92847); test: Antagonist activity at human GHSR1 expressed in CHO-CREluc cells after 4 hrs by Luciferase reporter assay; format: functional, cell-based
T1 sequence (Q92847 whole entry): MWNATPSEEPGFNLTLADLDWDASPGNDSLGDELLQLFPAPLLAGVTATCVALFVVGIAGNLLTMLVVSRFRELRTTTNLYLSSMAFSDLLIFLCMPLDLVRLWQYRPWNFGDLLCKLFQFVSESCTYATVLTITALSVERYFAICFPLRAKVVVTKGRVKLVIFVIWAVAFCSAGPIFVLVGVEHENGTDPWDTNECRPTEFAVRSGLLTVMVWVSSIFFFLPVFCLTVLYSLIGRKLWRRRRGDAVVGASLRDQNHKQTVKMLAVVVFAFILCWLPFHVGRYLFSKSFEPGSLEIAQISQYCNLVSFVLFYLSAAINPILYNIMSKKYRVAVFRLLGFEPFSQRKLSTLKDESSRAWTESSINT
Procedure, shortened: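 hGHSR1a stably cloned into CHO line carrying CRE-luciferase reporter (six CRE upstream of firefly luciferase). Cells plated in MEM with 10% dialysed FBS. Stimulation medium held 0.1 µM forskolin and 3 nM human ghrelin. Luciferase read by photon counting.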

[8] = Binding affinity at opioids receptor at 10 uM
Rattus norvegicus [9] = test: Inhibition of gastric emptying in CD rat at 10 mg/kg, ip; format: functional; details: Stomach, route intraperitoneal
Procedure, shortened: (§2)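 24 h fasted male CD rats dosed ip (vehicle 2 ml/kg), no ghrelin. BaSO4 meal (75% w/v in 0.5% CMC, 1 ml/100 g) given by gavage. Rats killed at 0 or 60 min and stomach content weighed. Result expressed relative to the mean content of drug-free controls killed at t=0.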

[10] = Binding affinity at adenosine receptor at 10 uM
[11] = Permeability across human Caco2/TC7 cells assessed as compound recovery; format: ADME, cell-based; details: Caco-2, read-out: permeability
[12] = Binding affinity at dopamine receptor at 10 uM
Rattus norvegicus [13] = test: Inhibition of ghrelin-induced gastric emptying in ip dosed CD rat; format: functional, organism-based; details: Stomach
Procedure, shortened: (§3)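 24 h fasted male CD rats dosed ip (vehicle 2 ml/kg), then given rat ghrelin 20 µg/kg iv. BaSO4 meal (75% w/v in 0.5% CMC, 1 ml/100 g) given by gavage. Stomach content weighed at 0 or 60 min and compared with drug-free controls killed at t=0.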

[14] = Permeability across human Caco2/TC7 cells compound transport; format: ADME, cell-based; details: Caco-2, read-out: permeability
Rattus norvegicus [15] = test: Inhibition of ghrelin induced food intake in CD rat at 10 mg/kg, ip administered 30 mins prior to icv ghrelin challenge measured after 2 hrs; format: functional; details: route intraperitoneal
Procedure, shortened: (§4)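 Adult male CD rats (200–300 g) fitted with lateral-ventricle cannulae. Dosed 10 mg/kg ip 30 min before icv rat ghrelin (10 µg/rat in 15 µl) or saline. Cumulative food intake measured hourly for 4 h, n=6–7 per group.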

Mus musculus [16] = test: Inhibition of ghrelin-induced food intake in fasted C57/BL6N mouse at 10 mg/kg, ip up to 6 hrs; format: functional, organism-based; parameters: dose 10 mg/kg
Procedure, shortened: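 Male C57BL/6 mice fasted overnight and dosed ip 10 mg/kg (vehicle 10 ml/kg) 1 h before refeeding. Cumulative food intake recorded after food return.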

Rattus norvegicus [17] = test: Inhibition of ghrelin induced food intake in CD rat at 10 mg/kg, ip administered 30 mins prior to icv ghrelin challenge measured after 4 hrs; format: functional; details: route intraperitoneal; procedure, shortened: as §4
Rattus norvegicus [18] = test: Inhibition of ghrelin induced food intake in CD rat at 10 mg/kg, ip administered 30 mins prior to icv ghrelin challenge measured after 1 hr; format: functional; details: route intraperitoneal; procedure, shortened: as §4
Rattus norvegicus [19] = test: Inhibition of gastric emptying in CD rat at 3 mg/kg, ip; format: functional; details: Stomach, route intraperitoneal; procedure, shortened: as §2
[20] = Binding affinity at muscarinic receptor at 10 uM
Rattus norvegicus [21] = test: Inhibition of ghrelin-induced gastric emptying in CD rat at 3 mg/kg, ip; format: functional; details: Stomach, route intraperitoneal; procedure, shortened: as §3
[22] = Binding affinity at serotonin receptor at 10 uM
[23] = Binding affinity at receptor at 10 uM
Rattus norvegicus [24] = test: Inhibition of ghrelin-induced gastric emptying in CD rat at 10 mg/kg, ip; format: functional; details: Stomach, route intraperitoneal; procedure, shortened: as §3
Rattus norvegicus [25] = test: Inhibition of ghrelin induced food intake in CD rat at 10 mg/kg, ip administered 30 mins prior to icv ghrelin challenge measured after 3 hrs; format: functional; details: route intraperitoneal; procedure, shortened: as §4
[26] = Drug metabolism in mouse liver microsomes at 5 uM after 24 hrs; format: ADME, Microsome; details: read-out: Drug metabolism; procedure, shortened: as §1
[27] = Binding affinity at vasopressin receptor at 10 uM
P-glycoprotein = test: P-glycoprotein-mediated efflux ratio of the compound; format: ADME; details: not told
[28] = molecular target: T1, Growth hormone secretagogue receptor type 1; test: Displacement of [125I]-ghrelin from human GHSR1 expressed in CHO-CREluc cells after 1 hr by scintillation counting; format: cell-based
Procedure, shortened: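 Crude membranes from CHO-CREluc-hGHSR1a cells were homogenized in TM buffer (10 mM Tris-HCl pH 7.4, 10 mM MgCl2) and spun at 40,000g. Incubated 1 h in TM buffer with 0.25% BSA and 10% dialysed FBS, 0.25 nM [125I] human ghrelin and increasing compound concentrations. Harvested on PEI-pretreated GF/B filters and washed with cold buffer. Bound radioactivity counted by scintillation.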

CCN1CCN(CC(=O)NC2(c3ccc(Cl)c(Cl)c3)C(=O)Nc3cc(Cl)cc(Cl)c32)CC1 (single isomer, unassigned; (+))
Activity [1]: inactive | metabolised at 24 h, 5 µM [2]: 41% | metabolised at 24 h, 5 µM [3]: 45% | Activity [4]: inactive | CLint (Hepatocyte): 0.097 mL/h/10⁶ cells | inhibition in vivo at 30 mg/kg (Mus musculus [5]): 32% | Activity [6]: inactive | IC50 [7]: 7 nM | Activity [8]: inactive | inhibition in vivo at 10 mg/kg (Rattus norvegicus [9]): 55% | Activity [10]: inactive | recovery [11]: 51.8% | Activity [12]: inactive | inhibition (Rattus norvegicus [13]): Dose-dependent effect | Papp [14]: 0.385 ×10⁻⁶ cm/s | inhibition in vivo at 10 mg/kg (Rattus norvegicus [15]): 60% | inhibition (Mus musculus [16]): Active | inhibition in vivo at 10 mg/kg (Rattus norvegicus [17]): 53% | inhibition in vivo at 10 mg/kg (Rattus norvegicus [18]): 58% | inhibition in vivo at 3 mg/kg (Rattus norvegicus [19]): 68% | Activity [20]: inactive | inhibition in vivo at 3 mg/kg (Rattus norvegicus [21]): 55% | Activity [22]: inactive | Activity [23]: inactive | inhibition in vivo at 10 mg/kg (Rattus norvegicus [24]): 62% | inhibition in vivo at 10 mg/kg (Rattus norvegicus [25]): 61% | metabolised at 24 h, 5 µM [26]: 44% | Activity [27]: inactive | efflux ratio (P-glycoprotein): 6.6 | Ki [28]: 8 nM
